For orientation: Ki means a dissociation constant, usually derived from enzyme kinetics or from competition with a known ligand. High values mean weaker binding, low ones tighter binding.

The text below walks through data of ChEMBL document CHEMBL4325933, “Potent, Selective, and Cell-Penetrating Inhibitors of Kallikrein-Related Peptidase 4 Based on the Cyclic Peptide MCoTI-II” (ACS Med Chem Lett, 2018).

In one series the target is Plasma kallikrein (Homo sapiens, UniProt P03952). In words: Inhibition of plasma kallikrein (unknown origin) using Ac-NLTR-pNA as substrate preincubated for 30 mins followed by substrate addition and measured for 7 mins by spectrophotometric method.
Sequence of Plasma kallikrein (P03952 20-390 limits assumed): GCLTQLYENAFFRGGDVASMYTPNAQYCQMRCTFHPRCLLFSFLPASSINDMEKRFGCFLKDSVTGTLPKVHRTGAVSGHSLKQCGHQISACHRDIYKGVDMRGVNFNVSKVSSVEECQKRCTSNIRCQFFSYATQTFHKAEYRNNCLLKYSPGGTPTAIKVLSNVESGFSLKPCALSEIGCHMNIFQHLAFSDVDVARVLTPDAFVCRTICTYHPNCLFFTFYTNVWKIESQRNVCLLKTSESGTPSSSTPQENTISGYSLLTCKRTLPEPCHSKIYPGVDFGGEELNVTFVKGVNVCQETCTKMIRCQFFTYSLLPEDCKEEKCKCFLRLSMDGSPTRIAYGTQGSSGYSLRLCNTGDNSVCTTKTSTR
Sequence of Plasma kallikrein (P03952 391-638 limits assumed): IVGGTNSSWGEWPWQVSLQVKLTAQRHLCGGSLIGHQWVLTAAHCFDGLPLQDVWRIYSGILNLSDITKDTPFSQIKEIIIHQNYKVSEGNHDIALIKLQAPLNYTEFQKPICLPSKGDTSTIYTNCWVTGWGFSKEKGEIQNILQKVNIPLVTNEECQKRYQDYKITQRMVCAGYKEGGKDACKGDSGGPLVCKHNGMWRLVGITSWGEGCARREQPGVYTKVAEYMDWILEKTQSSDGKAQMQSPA
The species named for series [1] is Homo sapiens. Kind of series: Selectivity ratio of Ki for factor 10a (unknown origin) to Ki for KLK4 (unknown origin) expressed in sf9 cells.
The next series has as its target T1, Coagulation factor XII (Homo sapiens, UniProt P00748).
T1 sequence (P00748 whole entry): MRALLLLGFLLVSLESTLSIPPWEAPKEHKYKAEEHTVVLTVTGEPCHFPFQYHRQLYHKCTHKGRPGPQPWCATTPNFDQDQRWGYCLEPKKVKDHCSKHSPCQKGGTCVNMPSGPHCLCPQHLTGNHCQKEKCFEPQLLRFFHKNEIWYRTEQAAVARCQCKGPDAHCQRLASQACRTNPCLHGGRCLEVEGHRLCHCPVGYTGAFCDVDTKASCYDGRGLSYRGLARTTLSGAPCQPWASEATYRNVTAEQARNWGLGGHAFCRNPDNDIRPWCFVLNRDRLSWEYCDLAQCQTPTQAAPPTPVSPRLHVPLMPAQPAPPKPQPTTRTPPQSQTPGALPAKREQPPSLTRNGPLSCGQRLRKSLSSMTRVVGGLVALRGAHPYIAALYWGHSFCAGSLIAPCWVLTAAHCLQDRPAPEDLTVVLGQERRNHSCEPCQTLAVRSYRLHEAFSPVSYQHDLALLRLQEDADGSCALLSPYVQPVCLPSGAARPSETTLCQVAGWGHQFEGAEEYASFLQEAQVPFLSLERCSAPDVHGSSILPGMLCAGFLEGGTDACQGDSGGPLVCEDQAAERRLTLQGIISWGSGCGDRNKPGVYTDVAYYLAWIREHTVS
In words: Inhibition of factor 12a (unknown origin) using Ac-QRFR-pNA as substrate preincubated for 30 mins followed by substrate addition and measured for 7 mins by spectrophotometric method.

A short description of series [2]: Stability in human serum at 200 uM up to 24 hrs by RP-HPLC analysis. In kind it is ADME, cell-free. The gist of the method:
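Peptides incubated in human serum for up to 24 h. At each time point, the area of the peptide peak on analytical HPLC is expressed as a percentage of the peptide peak in PBS at 0 h. Three independent experiments, SD.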

The next series addresses Plasminogen (Homo sapiens, UniProt P00747). In words: Inhibition of plasmin (unknown origin) using Ac-RM(O2)YR-pNA as substrate preincubated for 30 mins followed by substrate addition and measured for 7 mins by spectrophotometric method.
Series [3] is filed under the species Homo sapiens. In words: Selectivity ratio of Ki for KLK5 (unknown origin) expressed in Pichia pastoris strain X-33 to Ki for KLK4 (unknown origin) expressed in sf9 cells.
Another series concerns the target T2, Kallikrein-5 (Homo sapiens, UniProt Q9Y337).
T2 sequence (Q9Y337 whole entry): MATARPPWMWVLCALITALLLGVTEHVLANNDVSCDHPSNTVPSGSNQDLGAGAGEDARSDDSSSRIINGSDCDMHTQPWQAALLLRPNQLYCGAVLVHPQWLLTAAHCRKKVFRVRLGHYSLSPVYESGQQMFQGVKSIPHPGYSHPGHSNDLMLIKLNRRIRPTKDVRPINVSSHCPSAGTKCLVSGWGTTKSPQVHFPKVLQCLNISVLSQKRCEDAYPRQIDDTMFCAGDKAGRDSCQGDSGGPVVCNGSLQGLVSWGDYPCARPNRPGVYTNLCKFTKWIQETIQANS
In words: Inhibition of KLK5 (unknown origin) expressed in Pichia pastoris strain X-33 using Ac-YRSR-pNA as substrate preincubated for 30 mins followed by substrate addition and measured for 7 mins by spectrophotometric method.

For series [4], the species on record is Homo sapiens. In words: Selectivity ratio of Ki for KLK7 (unknown origin) expressed in Pichia pastoris strain X-33 to Ki for KLK4 (unknown origin) expressed in sf9 cells.
The target of a further series is Kallikrein-4 (Homo sapiens, UniProt Q9Y5K2). In words: Inhibition of KLK4 (unknown origin) expressed in sf9 cells using Ac-FVQR-pNA as substrate preincubated for 30 mins followed by substrate addition and measured for 7 mins by spectrophotometric method.
Sequence of Kallikrein-4 (Q9Y5K2 whole entry): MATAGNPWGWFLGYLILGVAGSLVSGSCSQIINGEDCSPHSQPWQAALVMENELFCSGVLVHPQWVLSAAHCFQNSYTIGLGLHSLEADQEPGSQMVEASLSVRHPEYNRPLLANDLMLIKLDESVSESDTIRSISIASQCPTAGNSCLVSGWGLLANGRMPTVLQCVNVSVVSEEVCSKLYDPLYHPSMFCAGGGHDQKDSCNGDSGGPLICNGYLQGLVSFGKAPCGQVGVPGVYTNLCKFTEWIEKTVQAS
The species named for series [5] is Homo sapiens. Kind of series: Selectivity ratio of Ki for KLK14 (unknown origin) expressed in sf9 cells to Ki for KLK4 (unknown origin) expressed in sf9 cells.
The next series concerns the target T3, Kallikrein-14 (Homo sapiens, UniProt Q9P0G3).
T3 sequence (Q9P0G3 whole entry): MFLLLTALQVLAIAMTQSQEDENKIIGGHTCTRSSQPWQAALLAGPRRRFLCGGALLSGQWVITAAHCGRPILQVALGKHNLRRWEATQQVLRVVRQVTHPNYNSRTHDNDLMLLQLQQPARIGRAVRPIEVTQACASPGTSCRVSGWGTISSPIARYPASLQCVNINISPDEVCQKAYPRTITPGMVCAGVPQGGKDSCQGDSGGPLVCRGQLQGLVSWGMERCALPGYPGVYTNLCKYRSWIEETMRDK
In words: Inhibition of KLK14 (unknown origin) expressed in sf9 cells using Ac-YANR-pNA as substrate preincubated for 30 mins followed by substrate addition and measured for 7 mins by spectrophotometric method.

A further series addresses Kallikrein-7 (Homo sapiens, UniProt P49862). In words: Inhibition of KLK7 (unknown origin) expressed in Pichia pastoris strain X-33 using KHLY-pNA as substrate preincubated for 30 mins followed by substrate addition and measured for 7 mins by spectrophotometric method.
A further series deals with HeLa. Kind of series: Cytotoxicity against human HeLa cells up to 64 uM after 2 hrs by resazurin dye based assay. Format: cell-based. The gist of the method:
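HeLa cells exposed to peptides for 2 h, concentrations up to 64 μM. Resazurin then added for 18 h at 37 °C. Resorufin absorbance read at 540 and 620 nm, and viability % expressed as the A620/A540 ratio. Three independent experiments, standard deviation.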
In general terms: Resazurin is reduced to fluorescent resorufin, in cell work by metabolically active cells.

In the next series the target is Coagulation factor X (Homo sapiens, UniProt P00742). Kind of series: Inhibition of factor 10a (unknown origin) using Ac-QRSR-pNA as substrate preincubated for 30 mins followed by substrate addition and measured for 7 mins by spectrophotometric method.
Sequence of Coagulation factor X (P00742 41-179 limits assumed): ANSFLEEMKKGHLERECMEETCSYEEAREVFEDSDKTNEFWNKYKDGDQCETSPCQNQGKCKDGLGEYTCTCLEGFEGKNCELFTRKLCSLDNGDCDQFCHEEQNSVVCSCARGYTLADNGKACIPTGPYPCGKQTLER
Sequence of Coagulation factor X (P00742 235-488 limits assumed): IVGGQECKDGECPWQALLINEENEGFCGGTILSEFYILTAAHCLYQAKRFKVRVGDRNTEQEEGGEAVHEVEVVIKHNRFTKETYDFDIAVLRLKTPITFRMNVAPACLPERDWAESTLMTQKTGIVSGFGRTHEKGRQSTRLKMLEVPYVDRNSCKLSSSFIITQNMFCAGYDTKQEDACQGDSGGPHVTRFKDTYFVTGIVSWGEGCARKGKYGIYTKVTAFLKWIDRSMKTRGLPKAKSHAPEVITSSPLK
The species entered for series [6] is Homo sapiens. Kind of series: Selectivity ratio of Ki for factor 12a (unknown origin) to Ki for KLK4 (unknown origin) expressed in sf9 cells.
The target in another series is Prothrombin (Homo sapiens, UniProt P00734). In words: Inhibition of thrombin (unknown origin) using Bz-FVR-pNA as substrate preincubated for 30 mins followed by substrate addition and measured for 7 mins by spectrophotometric method.
The species named for series [7] is Homo sapiens. Kind of series: Selectivity ratio of Ki for plasma kallikrein (unknown origin) to Ki for KLK4 (unknown origin) expressed in sf9 cells.
In the next series the target is Trypsin (Homo sapiens, UniProt P07477+P07478+P35030). In words: Inhibition of trypsin (unknown origin) using Bz-FVR-pNA as substrate preincubated for 30 mins followed by substrate addition and measured for 7 mins by spectrophotometric method. In kind it is protein assay.
For series [8], the species on record is Homo sapiens. In words: Selectivity ratio of Ki for thrombin (unknown origin) to Ki for KLK4 (unknown origin) expressed in sf9 cells.
Series [9] is described as follows: Drug uptake in human HeLa cells at 4 uM using Alexa Fluor 488 conjugated test compound after 1 hr by trypan blue dye based flow cytometry relative to HIV-Tat. In kind it is ADME, cell-based. The gist of the method: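 HeLa cells given Alexa Fluor 488-conjugated peptides (4 μM). Mean fluorescence measured by flow cytometry before and after trypan blue quenching of extracellular signal. Values normalized to the HIV-TAT positive control (post-trypan blue). Three independent experiments, SD; one-way ANOVA with Tukey's post hoc test.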
(In general: A flow cytometer gives signals particle by particle.)

The species named for series [10] is Homo sapiens. Kind of series: Selectivity ratio of Ki for plasmin (unknown origin) to Ki for KLK4 (unknown origin) expressed in sf9 cells.

Each structure is given as a SMILES string. Positions of bridges follow the written chain, without caps; N, C: chain ends. Residues, ends and D or L forms follow the SMILES beside them. Bounds are passed on as bounds.

Sequence of Kallikrein-7 (P49862 whole entry): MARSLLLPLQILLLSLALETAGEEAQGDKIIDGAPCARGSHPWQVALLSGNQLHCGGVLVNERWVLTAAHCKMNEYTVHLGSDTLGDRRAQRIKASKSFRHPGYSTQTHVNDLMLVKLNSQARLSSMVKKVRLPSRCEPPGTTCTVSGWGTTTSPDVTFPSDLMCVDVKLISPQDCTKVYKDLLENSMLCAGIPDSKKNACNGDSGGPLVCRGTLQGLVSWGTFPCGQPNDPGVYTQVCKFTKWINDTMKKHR
Sequence of Plasminogen (P00747 97-580 limits assumed): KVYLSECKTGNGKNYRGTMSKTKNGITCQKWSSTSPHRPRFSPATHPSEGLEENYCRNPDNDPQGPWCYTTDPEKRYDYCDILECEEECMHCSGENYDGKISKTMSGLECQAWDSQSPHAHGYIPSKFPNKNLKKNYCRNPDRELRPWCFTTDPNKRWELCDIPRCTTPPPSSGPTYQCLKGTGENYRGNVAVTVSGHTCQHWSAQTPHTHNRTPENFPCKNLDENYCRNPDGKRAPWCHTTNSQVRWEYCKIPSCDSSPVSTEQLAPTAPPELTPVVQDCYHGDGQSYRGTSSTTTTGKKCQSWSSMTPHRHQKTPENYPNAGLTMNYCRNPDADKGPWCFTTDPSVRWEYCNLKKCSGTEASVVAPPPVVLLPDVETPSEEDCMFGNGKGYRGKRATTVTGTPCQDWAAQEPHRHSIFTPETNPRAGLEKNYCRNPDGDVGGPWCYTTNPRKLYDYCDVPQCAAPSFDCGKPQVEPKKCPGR
Sequence of Plasminogen (P00747 581-810 limits assumed): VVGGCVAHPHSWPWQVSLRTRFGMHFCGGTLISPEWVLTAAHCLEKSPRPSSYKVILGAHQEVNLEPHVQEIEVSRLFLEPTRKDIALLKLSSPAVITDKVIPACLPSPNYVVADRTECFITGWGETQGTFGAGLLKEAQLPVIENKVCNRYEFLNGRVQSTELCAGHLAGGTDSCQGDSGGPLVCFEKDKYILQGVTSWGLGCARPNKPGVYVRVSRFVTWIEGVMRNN

Regarding `CC[C@H](C)[C@@H]1NC(=O)[C@@H]2CSSC[C@@H]3NC(=O)[C@H](Cc4ccccc4)NC(=O)CNC(=O)CNC(=O)[C@H](CC(=O)O)NC(=O)[C@H](CO)NC(=O)CNC(=O)[C@H](CO)NC(=O)CNC(=O)[C@@H]4CSSC[C@H](NC(=O)[C@H](CC(=O)O)NC(=O)[C@H](CO)NC(=O)[C@H](CC(=O)O)NC(=O)[C@H](CCCNC(=N)N)NC(=O)[C@H](CCCNC(=N)N)NC(=O)[C@H](CSSC[C@H](NC1=O)C(=O)N[C@@H](CCCNC(=N)N)C(=O)NCC(=O)N[C@@H](CC(N)=O)C(=O)NCC(=O)N[C@@H](Cc1ccc(O)cc1)C(=O)N4)NC(=O)[C@H](CCCCN)NC(=O)[C@H](CCCCN)NC(=O)[C@H](CC(C)C)NC(=O)[C@H]([C@@H](C)CC)NC(=O)[C@H](CCCNC(=N)N)NC(=O)[C@H](CCC(N)=O)NC3=O)C(=O)N1CCC[C@H]1C(=O)NCC(=O)N[C@@H](C)C(=O)N2` (cyclo(ACICRGNGYCGSGSDGGFCQRILKKCRRDSDCPG); disulfide 2-19, 4-26, 10-32), the Ki on Plasma kallikrein is over 10 µM; at Coagulation factor XII, over 10 µM; on Plasminogen, over 10 µM; at Kallikrein-5, over 10 µM; on Kallikrein-4, 0.0001 µM; at Kallikrein-14, over 10 µM. In addition, the Ki is over 10 µM on Kallikrein-7, 0.5 µM on Coagulation factor X, over 10 µM at Prothrombin and 0.031 µM at Trypsin. For the same compound, the Ratio Ki is 5000 in the series listed under Homo sapiens [1]; over 100000 in the series listed under Homo sapiens [3]; over 100000 in the series listed under Homo sapiens [4]; over 100000 in the series listed under Homo sapiens [5]; over 100000 in the series listed under Homo sapiens [6]; over 100000 in the series filed under Homo sapiens [7]. Moreover, the Ratio Ki in the series listed under Homo sapiens [8] and in the series listed under Homo sapiens [10] was over 100000 each time. Moreover, the Stability entry in series [2] is listed as “Stable”. Besides, the Activity entry in the series with HeLa is recorded as “Non-Toxic”. Further, in series [9], the Drug uptake was 23%.
